Reference: ChEMBL document CHEMBL3632558, “Synthesis, antimycobacterial and antibacterial activity of l-[(1R,2S)-2-fluorocyclopropyl]naphthyridone derivatives containing an oxime-functionalized pyrrolidine moiety” (2015)
≈ marks a conversion by molar mass, not a printed value.

How the values were obtained:
Type in all cases: functional
Enterococcus faecalis [1] = test: Antibacterial activity against Enterococcus faecalis 14-2 after 18 to 24 hrs
Procedure, shortened: (§1)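 MIC by standard NCCLS reference procedure (M100-S11); lowest concentration of compound inhibiting visible bacterial growth after incubation at 35 °C for 18–24 h, read as complete inhibition of growth. Ciprofloxacin, levofloxacin and moxifloxacin run alongside as reference agents.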

Enterococcus faecium [2] = test: Antibacterial activity against Enterococcus faecium 14-1 after 18 to 24 hrs; procedure, shortened: as §1
Enterococcus faecium [3] = test: Antibacterial activity against Enterococcus faecium 14-2 after 18 to 24 hrs; procedure, shortened: as §1
Enterococcus faecium [4] = test: Antibacterial activity against Enterococcus faecium 14-5 after 18 to 24 hrs; procedure, shortened: as §1
Enterococcus faecium [5] = test: Antibacterial activity against Enterococcus faecium 14-6 after 18 to 24 hrs; procedure, shortened: as §1
[6] = system: Mycobacterium tuberculosis; test: Antimycobacterial activity against Mycobacterium tuberculosis H37Rv ATCC 27294 by alamar blue assay
Procedure, shortened: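 Microplate Alamar Blue Assay; MIC is the lowest concentration giving ≥90% reduction in fluorescence relative to the mean of replicate bacterium-only controls. MDR strain 6133 is resistant to isoniazid and rifampicin.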

Escherichia coli [7] = test: Antibacterial activity against Escherichia coli ATCC 25922 after 18 to 24 hrs; procedure, shortened: as §1
Escherichia coli [8] = test: Antibacterial activity against ESBL-positive Escherichia coli 14-1 after 18 to 24 hrs; procedure, shortened: as §1
Escherichia coli [9] = test: Antibacterial activity against ESBL-positive Escherichia coli 14-2 after 18 to 24 hrs; procedure, shortened: as §1
Escherichia coli [10] = test: Antibacterial activity against Escherichia coli 14-1 after 18 to 24 hrs; procedure, shortened: as §1
Escherichia coli [11] = test: Antibacterial activity against Escherichia coli 14-2 after 18 to 24 hrs; procedure, shortened: as §1
Klebsiella pneumoniae [12] = test: Antibacterial activity against ESBL-positive Klebsiella pneumoniae 14-17 after 18 to 24 hrs; procedure, shortened: as §1
Klebsiella pneumoniae [13] = test: Antibacterial activity against ESBL-positive Klebsiella pneumoniae 14-18 after 18 to 24 hrs; procedure, shortened: as §1
Klebsiella pneumoniae [14] = test: Antibacterial activity against ESBL-positive Klebsiella pneumoniae 14-19 after 18 to 24 hrs; procedure, shortened: as §1
Klebsiella pneumoniae [15] = test: Antibacterial activity against Klebsiella pneumoniae 14-1 after 18 to 24 hrs; procedure, shortened: as §1
Klebsiella pneumoniae [16] = test: Antibacterial activity against Klebsiella pneumoniae 14-2 after 18 to 24 hrs; procedure, shortened: as §1
Klebsiella pneumoniae [17] = test: Antibacterial activity against Klebsiella pneumoniae 14-3 after 18 to 24 hrs; procedure, shortened: as §1
Klebsiella pneumoniae [18] = test: Antibacterial activity against Klebsiella pneumoniae 14-4 after 18 to 24 hrs; procedure, shortened: as §1
Pseudomonas aeruginosa [19] = test: Antibacterial activity against Pseudomonas aeruginosa ATCC 27853 after 18 to 24 hrs; procedure, shortened: as §1
Pseudomonas aeruginosa [20] = test: Antibacterial activity against Pseudomonas aeruginosa 14-9 after 18 to 24 hrs; procedure, shortened: as §1
Pseudomonas aeruginosa [21] = test: Antibacterial activity against Pseudomonas aeruginosa 14-14 after 18 to 24 hrs; procedure, shortened: as §1
Pseudomonas aeruginosa [22] = test: Antibacterial activity against Pseudomonas aeruginosa 14-15 after 18 to 24 hrs; procedure, shortened: as §1
Pseudomonas aeruginosa [23] = test: Antibacterial activity against Pseudomonas aeruginosa 14-16 after 18 to 24 hrs; procedure, shortened: as §1
Pseudomonas aeruginosa [24] = test: Antibacterial activity against Pseudomonas aeruginosa 14-19 after 18 to 24 hrs; procedure, shortened: as §1
Staphylococcus aureus [25] = test: Antibacterial activity against Staphylococcus aureus CMCC 26003 after 18 to 24 hrs; procedure, shortened: as §1
Staphylococcus aureus [26] = test: Antibacterial activity against methicillin-sensitive Staphylococcus aureus 14-1 after 18 to 24 hrs; procedure, shortened: as §1
Staphylococcus aureus [27] = test: Antibacterial activity against methicillin-sensitive Staphylococcus aureus 14-2 after 18 to 24 hrs; procedure, shortened: as §1
Staphylococcus aureus [28] = test: Antibacterial activity against methicillin-sensitive Staphylococcus aureus 14-3 after 18 to 24 hrs; procedure, shortened: as §1
Staphylococcus aureus [29] = test: Antibacterial activity against methicillin-sensitive Staphylococcus aureus 14-4 after 18 to 24 hrs; procedure, shortened: as §1
Staphylococcus aureus [30] = test: Antibacterial activity against methicillin-resistant Staphylococcus aureus 14-4 after 18 to 24 hrs
Staphylococcus aureus [31] = test: Antibacterial activity against methicillin-resistant Staphylococcus aureus 14-5 after 18 to 24 hrs
[32] = system: Staphylococcus epidermidis; test: Antibacterial activity against methicillin-sensitive Staphylococcus epidermidis 14-2 after 18 to 24 hrs; procedure, shortened: as §1
[33] = system: Staphylococcus epidermidis; test: Antibacterial activity against methicillin-resistant Staphylococcus epidermidis 14-21 after 18 to 24 hrs
[34] = system: Staphylococcus epidermidis; test: Antibacterial activity against methicillin-resistant Staphylococcus epidermidis 14-22 after 18 to 24 hrs
[35] = system: Staphylococcus epidermidis; test: Antibacterial activity against methicillin-resistant Staphylococcus epidermidis 14-37 after 18 to 24 hrs
[36] = system: Staphylococcus epidermidis; test: Antibacterial activity against methicillin-resistant Staphylococcus epidermidis 14-39 after 18 to 24 hrs
Streptococcus pneumoniae = test: Antibacterial activity against Streptococcus pneumoniae ATCC 19615 after 18 to 24 hrs; procedure, shortened: as §1
Enterococcus faecalis [37] = test: Antibacterial activity against Enterococcus faecalis 14-1 after 18 to 24 hrs; procedure, shortened: as §1

| Compound | MIC (Enterococcus faecalis [1]) [mg/L] | MIC (Enterococcus faecium [2]) [mg/L] | MIC (Enterococcus faecium [3]) [mg/L] | MIC (Enterococcus faecium [4]) [mg/L] | MIC (Enterococcus faecium [5]) [mg/L] | MIC90 [6] [mg/L] | MIC (Escherichia coli [7]) [mg/L] | MIC (Escherichia coli [8]) [mg/L] | MIC (Escherichia coli [9]) [mg/L] | MIC (Escherichia coli [10]) [mg/L] | MIC (Escherichia coli [11]) [mg/L] | MIC (Klebsiella pneumoniae [12]) [mg/L] | MIC (Klebsiella pneumoniae [13]) [mg/L] | MIC (Klebsiella pneumoniae [14]) [mg/L] | MIC (Klebsiella pneumoniae [15]) [mg/L] | MIC (Klebsiella pneumoniae [16]) [mg/L] | MIC (Klebsiella pneumoniae [17]) [mg/L] | MIC (Klebsiella pneumoniae [18]) [mg/L] | MIC (Pseudomonas aeruginosa [19]) [mg/L] | MIC (Pseudomonas aeruginosa [20]) [mg/L] | further results |
| --- | --- | --- | --- | --- | --- | --- | --- | --- | --- | --- | --- | --- | --- | --- | --- | --- | --- | --- | --- | --- | --- |
| NCC1CN(c2nc3c(cc2F)c(=O)c(C(=O)O)cn3[C@@H]2C[C@@H]2F)C/C1=N\OCc1ccc(Br)cc1 (some centres not stated) | 0.125 (≈ 0.222 µM) | 2 (≈ 3.56 µM) | 2 (≈ 3.56 µM) | 8 (≈ 14.2 µM) | 16 (≈ 28.5 µM) | 0.375 (≈ 0.667 µM) | 0.125 (≈ 0.222 µM) | 4 (≈ 7.11 µM) | 64 (≈ 114 µM) | 64 (≈ 114 µM) | 64 (≈ 114 µM) | 8 (≈ 14.2 µM) | 8 (≈ 14.2 µM) | > 128 | 128 (≈ 228 µM) | 128 (≈ 228 µM) | 128 (≈ 228 µM) | 128 (≈ 228 µM) | 4 (≈ 7.11 µM) | 8 (≈ 14.2 µM) | MIC (Pseudomonas aeruginosa [21]): 8 mg/L (≈ 14.2 µM); MIC (Pseudomonas aeruginosa [22]): 8 mg/L (≈ 14.2 µM); MIC (Pseudomonas aeruginosa [23]): 8 mg/L (≈ 14.2 µM); MIC (Pseudomonas aeruginosa [24]): 16 mg/L (≈ 28.5 µM); MIC (Staphylococcus aureus [25]): < 0.008 mg/L; MIC (Staphylococcus aureus [26]): 2 mg/L (≈ 3.56 µM); MIC (Staphylococcus aureus [27]): < 0.008 mg/L; MIC (Staphylococcus aureus [28]): 0.015 mg/L (≈ 0.0267 µM); MIC (Staphylococcus aureus [29]): < 0.008 mg/L; MIC (Staphylococcus aureus [30]): 16 mg/L (≈ 28.5 µM); MIC (Staphylococcus aureus [31]): 16 mg/L (≈ 28.5 µM); MIC [32]: 16 mg/L (≈ 28.5 µM); MIC [33]: 4 mg/L (≈ 7.11 µM); MIC [34]: 2 mg/L (≈ 3.56 µM); MIC [35]: 16 mg/L (≈ 28.5 µM); MIC [36]: 8 mg/L (≈ 14.2 µM); MIC (Streptococcus pneumoniae): < 0.008 mg/L; MIC (Enterococcus faecalis [37]): 32 mg/L (≈ 56.9 µM) |
| NCC1CN(c2nc3c(cc2F)c(=O)c(C(=O)O)cn3[C@@H]2C[C@@H]2F)C/C1=N\OCc1ccc(OC(F)(F)F)cc1 (some centres not stated) | 0.5 (≈ 0.881 µM) | 4 (≈ 7.05 µM) | 4 (≈ 7.05 µM) | 8 (≈ 14.1 µM) | 4 (≈ 7.05 µM) | 0.987 (≈ 1.74 µM) | 2 (≈ 3.52 µM) | 8 (≈ 14.1 µM) | 128 (≈ 226 µM) | 128 (≈ 226 µM) | 128 (≈ 226 µM) | 32 (≈ 56.4 µM) | 32 (≈ 56.4 µM) | 128 (≈ 226 µM) | 128 (≈ 226 µM) | 128 (≈ 226 µM) | 128 (≈ 226 µM) | 128 (≈ 226 µM) | 16 (≈ 28.2 µM) | 16 (≈ 28.2 µM) | MIC (Pseudomonas aeruginosa [21]): 32 mg/L (≈ 56.4 µM); MIC (Pseudomonas aeruginosa [22]): 32 mg/L (≈ 56.4 µM); MIC (Pseudomonas aeruginosa [23]): 32 mg/L (≈ 56.4 µM); MIC (Pseudomonas aeruginosa [24]): 16 mg/L (≈ 28.2 µM); MIC (Staphylococcus aureus [25]): < 0.008 mg/L; MIC (Staphylococcus aureus [26]): 4 mg/L (≈ 7.05 µM); MIC (Staphylococcus aureus [27]): 0.03 mg/L (≈ 0.0529 µM); MIC (Staphylococcus aureus [28]): 0.015 mg/L (≈ 0.0264 µM); MIC (Staphylococcus aureus [29]): 0.06 mg/L (≈ 0.106 µM); MIC (Staphylococcus aureus [30]): 16 mg/L (≈ 28.2 µM); MIC (Staphylococcus aureus [31]): 4 mg/L (≈ 7.05 µM); MIC [32]: 16 mg/L (≈ 28.2 µM); MIC [33]: 8 mg/L (≈ 14.1 µM); MIC [34]: 8 mg/L (≈ 14.1 µM); MIC [35]: 8 mg/L (≈ 14.1 µM); MIC [36]: 8 mg/L (≈ 14.1 µM); MIC (Streptococcus pneumoniae): 0.015 mg/L (≈ 0.0264 µM); MIC (Enterococcus faecalis [37]): 32 mg/L (≈ 56.4 µM) |
| NCC1CN(c2nc3c(cc2F)c(=O)c(C(=O)O)cn3[C@@H]2C[C@@H]2F)C/C1=N\OCc1ccccc1 (some centres not stated) |  |  |  |  |  | 0.5 (≈ 1.03 µM) |  |  |  |  |  |  |  |  |  |  |  |  |  |  |  |
